The results in this text go back to ChEMBL document CHEMBL1132424, “Design, synthesis, and evaluation of a novel sequence-selective epoxide-containing DNA cross-linking agent based on the pyrrolo[2, 1-c][1,4]benzodiazepine system” (J Med Chem, 1999).

Assay [1] has as its system Nucleic Acid. Kind of assay: Effect on thermal denaturation temperature of CT-DNA after incubation for 0 hours with the compound. It is filed as functional. To be noted: Bos taurus. In a few lines:
(§1)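 Calf thymus duplex DNA (100 µM in phosphate) with PBD at 20 µM (1:5 PBD/DNA ratio), added from concentrated MeOH solution. Buffer was 10 mM sodium phosphate, 1 mM Na2EDTA, pH 7.00. Incubated at 37 °C for the stated time, then A260 read while heating 40-98 °C at 1 °C/min. Tm taken from d(A260)/dT maxima, MeOH-corrected. ΔTm = Tm(DNA+PBD) − Tm(DNA alone). Mean of three determinations.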

Assay [2] has as its system Nucleic Acid. Kind of assay: Effect on thermal denaturation temperature of CT-DNA after incubation for 4 hours with the compound. To be noted: Bos taurus. The assay is classed as functional. The essentials:
as §1

Assay [3] concerns Nucleic Acid. Kind of assay: Effect on thermal denaturation temperature of CT-DNA after incubation for 36 hours with the compound. It is filed as functional. The settings on record: Bos taurus. The essentials: as §1
In assay [4] the test system is Nucleic Acid. The assay is described as follows: Effect on thermal denaturation temperature of CT-DNA after incubation for 18 hours with the compound. It is filed as functional. To be noted: Bos taurus. The essentials:
as §1

In assay [5] the test system is A2780. The assay is described as follows: In vitro cytotoxicity against. ovarian carcinoma cell line A2780. The assay is classed as functional, cell-based, Homo sapiens. In a few lines:
(§2)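 Cells seeded and left to attach overnight, then exposed in quadruplicate wells to compound (20 mM DMSO stock diluted in growth medium) at final 100 µM to 2.5 nM for 96 h at 37 °C. Cells fixed with 10% trichloroacetic acid, stained with 0.4% sulforhodamine B, absorbance read at 540 nm. IC50 from concentration versus percent absorbance of untreated wells.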

A further assay concerns CH1. Kind of assay: In vitro cytotoxicity against ovarian carcinoma cell line CH1. The assay is classed as functional, cell-based, Homo sapiens. The essentials:
as §2

The subject of another assay is SK-OV-3. Kind of assay: In vitro cytotoxicity against. ovarian carcinoma cell line SKOV-3. It is filed as functional, cell-based, Homo sapiens. The essentials: as §2
The subject of assay [6] is A2780. The assay is described as follows: In vitro cytotoxicity against. ovarian carcinoma cell line A2780cisR (cisplatin resistant counter part of A2780). It is filed as functional, cell-based, Homo sapiens. The essentials: as §2
Assay [7] can be described thus: In vitro cytotoxicity against. ovarian carcinoma cell line CH1cisR (cisplatin resistant counter part of CH1). The assay is classed as functional, cell-based, Homo sapiens. The essentials: as §2

In general, ΔTm refers to the change in melting temperature against a reference sample. For `COc1cc2c(cc1O)N=C[C@@H]1CCCN1C2=O`, the ΔTm in the assay with Nucleic Acid [1] was 0.3 °C; with Nucleic Acid [2], 0.5 °C; in the assay on Nucleic Acid [3], 0.7 °C; in the assay on Nucleic Acid [4], 0.7 °C.
Usually IC50 stands for the concentration needed to halve the response being measured. As to `COc1cc2c(cc1OCCCOc1cc3c(cc1OC)C(=O)N1CCC[C@H]1C=N3)N=C[C@@H]1CCCN1C2=O` [DSB-120], the IC50 with A2780 [5] (Homo sapiens, A2780) was found to be 7.2 nM; with CH1 (Homo sapiens, CH1), 33 nM; with SK-OV-3 (Homo sapiens, SK-OV-3) it was 740 nM; with A2780 [6] (Homo sapiens, A2780), 210 nM; in assay [7] (Homo sapiens, CH1cisR), 22 nM. The shift in melting temperature (ΔTm) is 10.2 °C with Nucleic Acid [1], 13.1 °C with Nucleic Acid [2] and 15.1 °C in the assay with Nucleic Acid [4].
On to `COc1cc2c(cc1OCC1CO1)N=C[C@@H]1CCCN1C2=O` (some centres undefined), for which the IC50 in the assay on A2780 [5] (Homo sapiens, A2780) was determined as 45 nM; in the assay on CH1 (Homo sapiens, CH1), 59 nM; with SK-OV-3 (Homo sapiens, SK-OV-3) it was 1300 nM; in the assay on A2780 [6] (Homo sapiens, A2780) it was 200 nM; in assay [7] (Homo sapiens, CH1cisR) it was 47 nM. Moreover, the ΔTm is 0.5 °C in the assay on Nucleic Acid [1], 0.8 °C with Nucleic Acid [2], 1.5 °C in the assay with Nucleic Acid [3] and 1.3 °C with Nucleic Acid [4].
For CISPLATIN, the IC50 turned out to be 160 nM in the assay on A2780 [5] (a2780); 29 nM with CH1 (ch1); 4200 nM with SK-OV-3 (sk-ov-3); 6100 nM in the assay on A2780 [6] (a2780); 170 nM in assay [7] (ch1cisr).
As to `C=CCOc1cc2c(cc1OC)C(=O)N1CCC[C@H]1C=N2`, the IC50 with A2780 [5] (Homo sapiens, A2780) was determined as 1050 nM; in the assay with CH1 (Homo sapiens, CH1), 160 nM; in the assay on SK-OV-3 (Homo sapiens, SK-OV-3), 3300 nM; in the assay on A2780 [6] (Homo sapiens, A2780), 1650 nM; in [7] (Homo sapiens, CH1cisR), 135 nM. Moreover, the figures for the ΔTm in the assay with Nucleic Acid [1], in the assay on Nucleic Acid [2] and in the assay on Nucleic Acid [4] were 0.4 °C, 0.7 °C and 0.8 °C, respectively.
